Compound activity from PubChem.
The list is not random: actives were taken first. Their share in the collection is about 3.2%.
DENV2 CPE rescue: inhibitors of DENV2 cytopathic effect, primary screen, cell-based, plate reader, single concentration; DENV2-infected cells, cytopathic effect rescue; CPE inhibition, % at 9.99 µM; 350,000 compounds, 1.7% hits; AID 651640, 2012; in the data active means CPE inhibition above about 20%, passing the limit was not always enough; inconclusive means no clear call, values can overlap the other calls; tested in BHK-21 cells;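 further: 0% = median of neutral control wells and 100% = median of positive control wells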
PfHsp90 set2: growth inhibition of PfHsp90-expressing yeast, primary screen, antimalarial PfHsp90 inhibitor project, S. cerevisiae, BacTiter-Glo luminescence, single point, set 2 | 310,000 compounds, 0.32% hits | BacTiter-Glo ATP, 48 h; yeast lacking PDR1 and PDR3 efflux regulators | inhibition, % at 9.4 µM;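 active means every replicate shows inhibition above about 80%, whatever the replicate mean, limit read from the data; inconclusive means mean inhibition reaches the set limit but some replicate falls short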;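 further: 0% = DMSO neutral controls and 100% = 20 µM radicicol positive controls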
rRNA inh HTS: reduced GFP signal of wild-type E. coli, primary screen, bacterial rRNA inhibitor project, GFP/RFP fluorescence, OD600, single point; GFP signal change (wild-type ribosome), % (test concentration not listed); 350,000 compounds, 1.6% hits; E. coli WT GFP vs humanized-ribosome RFP mutants, 24 h; hits give low values; DMSO median 0, no signal -100;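 active means significant combined selectivity score with lowered wild-type GFP, culture density cut under 30%, mutant RFP and density less affected; inactive means any of these conditions unmet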
Cneo AK release: Cryptococcus neoformans cell lysis inducers, primary screen, AK release luminescence, single concentration; lysis activity, % at 15 µM; C. neoformans lysis, adenylate kinase release luminescence, 4 h; normalised: neutral wells 0, clomiphene wells 100; 360,000 compounds, 0.2% hits;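 active means mean lysis activity across replicates of at least 80%, whatever share of replicates individually reach that level; inactive means mean lysis activity below 80%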
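Test system: log-phase Cryptococcus neoformans yeast cells. Input: 5 × 10^6 yeast cells/mL. Medium: fresh YPD growth medium. Doses: single dose. Incubation: static 4 h at 37 °C with compound, 1 h detection. Measured by: luminescent adenylate kinase detection reagent. Read-out: signal increase indicating cell lysis. Benchmarks: Clomiphene.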
S100A4 MyoIIA: inhibitors of S100A4-myosin IIA peptide binding, primary screen, biochemical, fluorescence polarization, TAMRA-MyoIIA peptide | Protein S100-A4 (Homo sapiens), P26447 | 360,000 compounds, 0.14% hits | inhibition, % at 10.7 µM;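 active means mean inhibition of at least 70% across replicates, with every replicate also reaching that level; inconclusive means mean inhibition reaches 70% but some replicates fall short; inactive means mean inhibition below 70%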
Target sequence (P26447 whole entry, looked up): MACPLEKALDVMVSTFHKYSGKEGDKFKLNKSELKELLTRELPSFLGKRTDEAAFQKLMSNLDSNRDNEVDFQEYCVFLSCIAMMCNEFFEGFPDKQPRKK
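Material: S100A4 monomer (human). Medium: Calcium-containing HEPES buffer, pH 7.2. Probe or stimulus: labelled myosin peptide probe, 5 nM. Compound dosing: one concentration per compound. Timing: polarization read 5 min after assay mix addition, stable 5–60 min. Benchmarks: DMSO as neutral control, TFP as positive control.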
MLL AF4-AF9 inh: inhibitors of AF4 peptide binding to AF9, primary screen, biochemical, AlphaScreen, biotin-AF4 peptide, FLAG-AF9, single point | inhibition, % at 10 µM | Protein AF-9 (Homo sapiens), P42568 | AID 651704, 2012 | 350,000 compounds, 0.47% hits;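 active means every replicate reaching a set inhibition limit, whatever the replicate mean, cut at about 25% in these data; inconclusive means mean inhibition reaches that limit but some replicates miss it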;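 further: 0% = plate neutral control median and 100% = total signal loss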
Target sequence (P42568 whole entry, looked up): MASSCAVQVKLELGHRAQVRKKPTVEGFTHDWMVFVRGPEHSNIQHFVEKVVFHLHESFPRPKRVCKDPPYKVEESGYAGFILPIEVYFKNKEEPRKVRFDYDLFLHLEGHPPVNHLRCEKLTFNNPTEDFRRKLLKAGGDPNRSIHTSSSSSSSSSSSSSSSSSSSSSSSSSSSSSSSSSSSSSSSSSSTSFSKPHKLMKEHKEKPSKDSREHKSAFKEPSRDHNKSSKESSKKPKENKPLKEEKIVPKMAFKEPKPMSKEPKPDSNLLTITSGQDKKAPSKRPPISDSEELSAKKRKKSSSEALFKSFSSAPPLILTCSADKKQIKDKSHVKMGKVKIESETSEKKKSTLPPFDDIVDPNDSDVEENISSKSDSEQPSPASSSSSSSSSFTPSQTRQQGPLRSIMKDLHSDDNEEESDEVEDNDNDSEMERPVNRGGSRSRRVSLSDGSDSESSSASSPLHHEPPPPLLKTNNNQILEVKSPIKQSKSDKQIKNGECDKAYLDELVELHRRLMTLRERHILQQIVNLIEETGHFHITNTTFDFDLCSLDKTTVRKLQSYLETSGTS
* = called active by the depositor; ? = inconclusive; · = no result given.

SMILES | DENV2 CPE rescue | PfHsp90 set2 | rRNA inh HTS | Cneo AK release | S100A4 MyoIIA | MLL AF4-AF9 inh
NC(=S)NNc1c(F)c(F)c(F)c(F)c1F | -1 | 8 | -26* | · | 6 | -1
O=C(CCCN1C(=O)/C(=C/c2cccs2)SC1=S)Nc1cccnc1 | 5 | 3 | 4 | · | -6 | -1
COc1ccc(NC(=O)N(C)C[C@@H]2OCc3cn(nn3)CCCC(=O)N([C@@H](C)CO)C[C@@H]2C)cc1 | · | · | 2 | · | · | ·
COc1ccc(NC(=O)Nc2ccc3c(c2)[C@@H]2C[C@H](CC(=O)NC4CCCC4)O[C@H](CO)[C@@H]2O3)cc1 | -3 | · | 0 | 3 | 10 | -1
CCc1ccccc1NC(=O)c1cccc(Oc2ccc([N+](=O)[O-])cc2Cl)c1 | -7 | 92* | -11 | · | 0 | 2
CCNc1nc(NCC)nc(C(=O)OCCO)n1 | 29* | -14 | 9 | 0 | 6 | 7
C[C@@H]1CN([C@@H](C)CO)C(=O)c2cc(NC(=O)NC3CCCCC3)ccc2O[C@H]1CN(C)C | -1 | · | 6 | 0 | 6 | -2
COCCNC(=O)CCC1CCN(C/C=C/c2ccccc2OC)CC1 | 29* | -2 | 11 | -4 | -26 | 6
COc1cccc(/C=N/Nc2ccc([N+](=O)[O-])cn2)c1O | -6 | 94* | -28 | -2 | -3 | 0
Cc1cccc(S(=O)(=O)N2CC[C@@H]3[C@@H](CO)N(C)c4ccc(-c5ccc(C#N)cc5)cc4[C@@H]32)c1 | 45* | · | 1 | 11 | -2 | -10
O=C(O)c1cccc(CSc2nc(-c3ccccc3)cc(C(F)(F)F)n2)c1 | -5 | -41 | -56 | · | -3 | -11
C[C@H](CO)N1C[C@H](C)[C@H](CN(C)C(=O)Nc2cccc(C(F)(F)F)c2)OCc2ccccc2-c2c(n(C)c3ccccc23)C1=O | 25* | · | 0 | · | 3 | 2
N#CCC(=O)Nc1ccc(C(=O)OCC(=O)Nc2ccc3ccccc3c2)cc1 | -6 | -11 | -18* | · | -2 | 0
CCc1ccc(NC(=O)N(CCCN2CCOCC2)Cc2cccs2)cc1 | 34* | 12 | 5 | 0 | 8 | -7
Cc1noc(C)c1NC(=O)Nc1ccc2c(c1)C(=O)N([C@@H](C)CO)C[C@H](C)[C@H](CN(C)C(=O)C1CCCCC1)OCCCC[C@@H](C)O2 | -3 | · | 2 | -2 | 1 | 1
C[C@H](CO)N1C[C@H](C)[C@H](CN(C)C(=O)Nc2ccccc2F)Oc2ncc(C#CCN(C)C)cc2C1=O | 72* | · | 3 | · | 1 | -1
O=C(N/N=C/C=C/c1ccccc1[N+](=O)[O-])c1cc(-c2ccccc2)n[nH]1 | -4 | 13 | -34* | · | -3 | 5
C[C@H]1CN([C@@H](C)CO)C(=O)Cc2cc(N(C)C)ccc2O[C@H]1CN(C)Cc1ccc(Oc2ccccc2)cc1 | -6 | · | -20 | -8 | 4 | 48*
CCOC(=O)/C=C/C(=O)Nc1cccc([N+](=O)[O-])c1 | · | 98* | · | · | · | ·
COC(=O)C[C@@H]1CC[C@H]2[C@@H](COc3ccc(NC(=O)c4ccc(C(F)(F)F)cc4)cc3C(=O)N2C)O1 | 99* | · | -2 | -7 | 5 | 0
C[C@H](CO)N1C[C@H](C)[C@@H](CN(C)C)Oc2c(NC(=O)c3cnccn3)cccc2C1=O | 30* | · | -2 | -2 | 19 | -3
N#C[C@H]1[C@H](c2ccccc2-c2ccccc2)[C@H](CO)N1C(=O)NC1CCCCC1 | 14 | · | -12 | · | -7 | -2
COc1ccc(S(=O)(=O)Nc2ccc3c(c2)C(=O)N([C@H](C)CO)C[C@H](C)[C@H](CN(C)C(=O)CCCN(C)C)OCCCC[C@H](C)O3)cc1 | 22* | · | 1 | 1 | 3 | 3
CN1CCN(C(=O)C[C@@H]2CC[C@H]3[C@@H](COC[C@@H](O)CN3Cc3cccc(Cl)c3)O2)CC1 | 27* | · | -1 | -1 | 0 | -4
COC(=O)c1sc(N2C(=O)C(=O)/C(=C(/O)c3ccccc3)C2c2ccco2)nc1C (configuration not stated) | -6 | 11 | -34* | · | -15 | 0
SMILES | DENV2 CPE rescue | PfHsp90 set2 | rRNA inh HTS | Cneo AK release | S100A4 MyoIIA | MLL AF4-AF9 inh
CC(=O)Oc1c(Sc2ccccc2[N+](=O)[O-])c(C)nn1C(C)(C)C | -4 | · | 1 | · | -302 | -15
CN1C(=O)c2cc(NC(=O)Cc3ccccc3)ccc2OC[C@H]2O[C@H](CC(=O)NC3CCC3)CC[C@@H]21 | 0 | · | -2 | -3 | 1 | 1
C[C@@H]1CN([C@@H](C)CO)S(=O)(=O)c2ccc(-c3ccccc3)cc2O[C@H]1CN(C)CC1CCCC1 | 39* | · | -16 | 3 | -2 | 0
C[C@@H]1CN([C@H](C)CO)C(=O)c2cc(NC(=O)Cc3ccccc3)ccc2O[C@@H](C)CCCCO[C@H]1CN(C)Cc1ccc(Cl)c(Cl)c1 | 1 | · | 0 | 6 | 2 | 1
COC(=O)[C@]1(Cc2ccccc2)N[C@H](CN(C)S(=O)(=O)c2ccc(-c3ccccc3)cc2)[C@@H]2C(=O)N(Cc3ccccc3)C(=O)[C@@H]21 | 4 | -16 | 3 | 2 | 8 | -3
Cc1ccc(C(=O)Nc2ccc(NC(=O)c3cccs3)cc2)cc1[N+](=O)[O-] | 2 | 11 | 12 | 1 | -13 | -3
Cc1cccc(C)c1NC(=O)c1cccc(C(=O)Nc2c(C)cccc2C)n1 | 0 | 3 | -25* | 8 | -6 | 1
CN(C)c1ccc2c(c1)[C@@H]1C[C@H](CC(=O)NCc3ccccc3F)O[C@H](CO)[C@@H]1O2 | · | · | 1 | · | · | ·
COc1cccc(C(C)NC(=S)NCc2ccc(Cl)cc2)c1 (configuration not stated) | · | 16 | -24* | · | -2 | -4
CNc1nc(N/N=C/c2ccc([N+](=O)[O-])cc2)nc(Nc2ccccc2)n1 | 6 | 14 | -40* | · | -1 | 8
C[C@H]1CN([C@@H](C)CO)C(=O)c2cccc(NC(=O)CCCCCC(=O)Nc3ccccc3N)c2O[C@H]1CN(C)C(=O)NC1CCCCC1 | -9 | · | 5 | · | -4 | 3
Nc1ccc(N2CCN(CCCCN3C(=O)C4CCCN4C3=O)CC2)cc1 (configuration not stated) | 9 | 8 | 7 | · | 8 | 49*
CC(=O)Oc1cc2c3c(c1)/C(=C1/SC(=S)NC1=O)C(=O)N3C(C)(C)C=C2C | 2 | -7 | -19 | · | 2 | 30*
CN(Cc1ccco1)C(=O)c1c[nH]c2ccc(S(=O)(=O)Nc3ccc4c(c3)OCCO4)cc2c1=O | -10 | -29 | 6 | · | 2 | -7
COc1ccc(CNc2cccc3[nH]c(C(F)(F)F)nc23)cc1 | -3 | 1 | 4 | 0 | -8 | 2
